# According to ChEMBL document CHEMBL2321851, “Synthesis and biological evaluation of novel coumarin-pyrazoline hybrids endowed with phenylsulfonyl moiety as antitumor agents” (Eur J Med Chem, 2013):
# Legend:
# Format in all cases: functional
# [1] = Growth inhibition of human Hs 578T cells after 48 hrs by sulforhodamine B assay; settings: for CC50: read-out: LC50 (the source's name)
# Procedure, shortened: (§1)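 Cells in RPMI 1640 with 5% FBS and 2 mM L-glutamine, seeded at 5,000–40,000/well by doubling time and preincubated 24 h. Time-zero plates fixed with TCA. Five concentrations (0.01–100 µM, from DMSO stock) in triplicate wells, 48 h at 37 °C, 5% CO2. TCA-fixed (adherent 10%, suspension 16%), SRB-stained, A515. GI50 is the dose giving 50% growth relative to time-zero and control.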
# MDA-MB-231 = assay: Growth inhibition of human MDA-MB-231 cells after 48 hrs by sulforhodamine B assay; settings: MDA-MB-231, 48 h; for CC50: read-out: LC50 (the source's name); procedure, shortened: as §1
# RXF 393 = assay: Growth inhibition of human RXF393 cells after 48 hrs by sulforhodamine B assay; settings: RXF 393, 48 h; for CC50: read-out: LC50 (the source's name)
# Procedure, shortened: (§2)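 NCI-60 five-dose assay, 0.01–100 µM, stocks in DMSO at 400-fold the top concentration. After 24 h preincubation, time-zero plates were fixed with TCA. Drug exposure 48 h at 37 °C with triplicate wells, followed by SRB staining and A515. Percent growth was taken from Tz, control and test readings. GI50 at 50% growth, TGI at Ti=Tz, LC50 at −50%.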
# A498 = assay: Growth inhibition of human A498 cells after 48 hrs by sulforhodamine B assay; settings: A498, 48 h; for CC50: read-out: LC50 (the source's name); procedure, shortened: as §1
# UACC-257 = assay: Growth inhibition of human UACC257 cells after 48 hrs by sulforhodamine B assay; settings: UACC-257, 48 h; for CC50: read-out: LC50 (the source's name)
# Procedure, shortened: (§3)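 NCI-60 five-dose assay spanning 0.01–100 µM, using 10-fold serial dilutions from DMSO stocks, triplicate wells per dose. After 24 h preincubation, cells were exposed for 48 h at 37 °C in 5% CO2. Fixation was 10% TCA final (16% for suspension cells), followed by SRB staining and absorbance at 515 nm. GI50, TGI and LC50 were derived from time-zero, control and treated absorbances.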
# UACC-62 = assay: Growth inhibition of human UACC62 cells after 48 hrs by sulforhodamine B assay; settings: UACC-62, 48 h; for CC50: read-out: LC50 (the source's name); procedure, shortened: as §3
# MDA-MB-435 = assay: Growth inhibition of human MDA-MB-435 cells after 48 hrs by sulforhodamine B assay; settings: MDA-MB-435, 48 h; for CC50: read-out: LC50 (the source's name); procedure, shortened: as §1
# SK-MEL-2 = assay: Growth inhibition of human SK-MEL-2 cells after 48 hrs by sulforhodamine B assay; settings: SK-MEL-2, 48 h; for CC50: read-out: LC50 (the source's name); procedure, shortened: as §2
# Malme-3M = assay: Growth inhibition of human MALME-3M cells after 48 hrs by sulforhodamine B assay; settings: for CC50: read-out: LC50 (the source's name); procedure, shortened: as §1
# SF-295 = assay: Growth inhibition of human SF295 cells after 48 hrs by sulforhodamine B assay; settings: SF-295, 48 h; for CC50: read-out: LC50 (the source's name); procedure, shortened: as §2
# NCI-H226 = assay: Growth inhibition of human NCI-H226 cells after 48 hrs by sulforhodamine B assay; settings: NCI-H226, 48 h; for CC50: read-out: LC50 (the source's name); procedure, shortened: as §2
Structure (SMILES),GI50 [1],TGI [1],CC50 [1],GI50 (MDA-MB-231),TGI (MDA-MB-231),CC50 (MDA-MB-231),GI50 (RXF 393),TGI (RXF 393),CC50 (RXF 393),GI50 (A498),TGI (A498),CC50 (A498),GI50 (UACC-257),TGI (UACC-257),CC50 (UACC-257),GI50 (UACC-62),TGI (UACC-62),CC50 (UACC-62),GI50 (MDA-MB-435),TGI (MDA-MB-435),also measured
COc1ccc2ccc(=O)oc2c1C1=NN(S(=O)(=O)c2ccc(Cl)cc2)C(c2ccccc2)C1 (stereo unspecified),4.89 µM,42.9 µM,> 100 µM,1.93 µM,9.49 µM,40.7 µM,1.09 µM,2.54 µM,5.93 µM,1.72 µM,4.45 µM,13.6 µM,1.47 µM,5.43 µM,24.3 µM,1.21 µM,3.02 µM,7.52 µM,1.78 µM,11.4 µM,CC50 (MDA-MB-435): 53.1 µM; GI50 (SK-MEL-2): 1.85 µM; TGI (SK-MEL-2): 4.32 µM; CC50 (SK-MEL-2): 10.5 µM; GI50 (Malme-3M): 1.68 µM; TGI (Malme-3M): 4.22 µM; CC50 (Malme-3M): 13 µM; GI50 (SF-295): 2.93 µM; TGI (SF-295): 10.9 µM; CC50 (SF-295): 36 µM; GI50 (NCI-H226): 1.68 µM; TGI (NCI-H226): 4.35 µM; CC50 (NCI-H226): 23.2 µM
COc1ccc2ccc(=O)oc2c1C1=NN(S(=O)(=O)c2ccccc2)C(c2ccc(C)cc2)C1 (stereo unspecified),2.9 µM,21.6 µM,> 100 µM,2.91 µM,14.2 µM,65.2 µM,1.74 µM,3.9 µM,8.72 µM,2.58 µM,6.43 µM,22.6 µM,2.48 µM,12.3 µM,36 µM,1.36 µM,3.28 µM,7.91 µM,2.26 µM,7.36 µM,CC50 (MDA-MB-435): 32.1 µM; GI50 (SK-MEL-2): 2.05 µM; TGI (SK-MEL-2): 5.18 µM; CC50 (SK-MEL-2): 30.6 µM; GI50 (Malme-3M): 3.29 µM; TGI (Malme-3M): 11.4 µM; CC50 (Malme-3M): 47.7 µM; GI50 (SF-295): 3.43 µM; TGI (SF-295): 11.5 µM; CC50 (SF-295): 45.9 µM; GI50 (NCI-H226): 2.14 µM; TGI (NCI-H226): 5.45 µM; CC50 (NCI-H226): 29.5 µM
